Data published in ChEMBL document CHEMBL1123789, “Synthesis of beta-carboline-benzodiazepine hybrid molecules: use of the known structural requirements for benzodiazepine and beta-carboline binding in designing a novel, high-affinity ligand for the benzodiazepine receptor” (J Med Chem, 1987).

Key:
[1] = target: GABA-A receptor; anion channel; experiment: Displacement of [3H]beta-CCE from GABA-A benzodiazepine receptor of rat cerebral cortex membranes; format: cell membranes, Membrane
In short: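 Rat cerebral cortex membranes, washed in 50 mM Tris-HCl pH 7.4, stored at −20 °C for at least 24 h. 60 µg protein incubated 60 min at 0 °C with 0.4 nM [3H]-β-CCE (final) and test compound from 5×10^-10 to 10^-5 M. Nonspecific binding was defined with 1 µM unlabeled β-CCE. Bound ligand collected by GF/B filtration and counted by scintillation. Duplicates; IC50 from Hofstee analysis.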

[2] = target: GABA-A receptor; anion channel; experiment: Displacement of [3H]flunitrazepam from GABA-A benzodiazepine receptor of rat cerebral cortex membrane; format: tissue-based
In short: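 Rat cerebral cortex homogenised in ice-cold 50 mM Tris-HCl pH 7.4, washed by centrifugation, frozen at -20 °C ≥24 h. Filtration on glass fibre, scintillation counting, duplicates; IC50 by Hofstee analysis.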

[3] = target: T1, GABA-A receptor; anion channel (Mus musculus) (UniProt Q8BHJ7+P26048+Q8QZW7+P50571+Q9R0Y8+P22723+A2AMW3+P62812+Q9JLF1+P26049+P22933+Q9D6F4+P63080+P27681+P16305); experiment: In vivo total binding of [3H]flunitrazepam (200uCi/kg, 20 min) to GABA-A benzodiazepine receptor of mouse cortex; format: organism-based
In short: (§1)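 Male Swiss mice received [3H]flunitrazepam 200 µCi/kg in saline via tail vein, 20 min before decapitation. Cerebellum, cortex and hippocampus were dissected on ice and homogenized in ice-cold 50 mM Tris-HCl pH 7.4. Two 600-µL aliquots (12 mg wet tissue) were filtered on GF/B, washed twice and counted. Results given as pCi/mg wet tissue.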

[4] = target: T1, GABA-A receptor; anion channel (Mus musculus); experiment: In vivo displacement of [3H]flunitrazepam to GABA-A benzodiazepine receptor of mouse hippocampus at 10 mg/kg, 10 min; format: organism-based; set-up: dose 10 mg/kg
In short: (§2)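 Male Swiss mice received [3H]flunitrazepam 200 µCi/kg iv via tail vein. Test compound, 10 mg/kg suspended in Tween 80, was given 10 min later and 10 min before decapitation. Cerebellum, cortex and hippocampus were homogenized in cold 50 mM Tris-HCl pH 7.4. Crude homogenate (12 mg wet tissue) was filtered on GF/B and counted, as pCi/mg wet tissue.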

[5] = target: T1, GABA-A receptor; anion channel (Mus musculus); experiment: In vivo binding of [3H]flunitrazepam to GABA-A benzodiazepine receptor of mouse cortex after maximal Diazepam (10 mg/kg, 40 min); format: organism-based
In short: (§3)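 Nonspecific in vivo binding. Diazepam 10 mg/kg was given to male Swiss mice 40 min before iv [3H]flunitrazepam (200 µCi/kg) and 60 min before decapitation. Cerebellum, cortex and hippocampus were homogenized in cold 50 mM Tris-HCl pH 7.4. Crude homogenate (12 mg wet tissue) was filtered on GF/B and counted, as pCi/mg wet tissue.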

[6] = target: T1, GABA-A receptor; anion channel (Mus musculus); experiment: In vivo displacement of [3H]flunitrazepam to GABA-A benzodiazepine receptor of mouse cerebellum at 10 mg/kg, 10 min; format: organism-based; set-up: dose 10 mg/kg; in short: as §2
[7] = target: T1, GABA-A receptor; anion channel (Mus musculus); experiment: In vivo total binding of [3H]flunitrazepam (200uCi/kg, 20 min) to GABA-A benzodiazepine receptor of mouse hippocampus; format: organism-based; in short: as §1
[8] = target: T1, GABA-A receptor; anion channel (Mus musculus); experiment: In vivo binding of [3H]flunitrazepam to GABA-A benzodiazepine receptor of mouse hippocampus after maximal Diazepam (10 mg/kg, 40 min); format: organism-based; in short: as §3
[9] = target: T1, GABA-A receptor; anion channel (Mus musculus); experiment: In vivo displacement of [3H]flunitrazepam to GABA-A benzodiazepine receptor of mouse cortex at 10 mg/kg, 10 min; format: organism-based; set-up: dose 10 mg/kg; in short: as §2
[10] = target: T1, GABA-A receptor; anion channel (Mus musculus); experiment: In vivo total binding of [3H]flunitrazepam (200uCi/kg, 20 min) to GABA-A benzodiazepine receptor of mouse cerebellum; format: organism-based; in short: as §1
[11] = target: T1, GABA-A receptor; anion channel (Mus musculus); experiment: In vivo binding of [3H]flunitrazepam to GABA-A benzodiazepine receptor of mouse cerebellum after maximal Diazepam (10mg/kg, 40 min); format: organism-based; in short: as §3

Row | SMILES | IC50 [1] | IC50 [2] | other results
1 | CN1C(=O)CN=C(c2ccccc2F)c2cc([N+](=O)[O-])ccc21 [FLUNITRAZEPAM] | 0.008 µM | 0.003 µM | –
2 | CCOC(=O)C1=CC2c3ccccc3NC2C=N1 (stereo unspecified) | 0.006 µM | 0.0025 µM | –
3 | O=C1Nc2ccccc2Cn2cc3nc4ccccc4c-3cc21 | 2 µM | 6 µM | –
4 | O=C1Nc2ccccc2C(=O)N2Cc3[nH]c4ccccc4c3CC12 (stereo unspecified) | > 100 µM | > 100 µM | –
5 | O=c1[nH]c2ccccc2c(=O)n2cc3nc4ccccc4c-3cc12 | 0.047 µM | 0.023 µM | Total binding [3]: 85 pCi mg-1; Total binding [4]: 96.8 pCi mg-1; Binding [5]: 26.7 pCi mg-1; Total binding [6]: 78.8 pCi mg-1; Total binding [7]: 95.5 pCi mg-1; Binding [8]: 25.6 pCi mg-1; Total binding [9]: 88 pCi mg-1; Total binding [10]: 71.2 pCi mg-1; Binding [11]: 24.1 pCi mg-1
6 | O=C1Nc2ccccc2CN2Cc3[nH]c4ccccc4c3CC12 (stereo unspecified) | > 100 µM | > 100 µM | –
